Data set [1] can be described thus: Phase 1 study safety and tolerability. The format is in vivo, human.
Data set [2] concerns the target T1, CYP3A (Homo sapiens, UniProt P08684). The experiment in a line: clinical. To be noted: in vivo; for Tmax: Tmax of midazolam, median (range).
Another data set deals with T2, CYP2C8 (Homo sapiens, UniProt P10632).
T2 sequence (P10632 1-490): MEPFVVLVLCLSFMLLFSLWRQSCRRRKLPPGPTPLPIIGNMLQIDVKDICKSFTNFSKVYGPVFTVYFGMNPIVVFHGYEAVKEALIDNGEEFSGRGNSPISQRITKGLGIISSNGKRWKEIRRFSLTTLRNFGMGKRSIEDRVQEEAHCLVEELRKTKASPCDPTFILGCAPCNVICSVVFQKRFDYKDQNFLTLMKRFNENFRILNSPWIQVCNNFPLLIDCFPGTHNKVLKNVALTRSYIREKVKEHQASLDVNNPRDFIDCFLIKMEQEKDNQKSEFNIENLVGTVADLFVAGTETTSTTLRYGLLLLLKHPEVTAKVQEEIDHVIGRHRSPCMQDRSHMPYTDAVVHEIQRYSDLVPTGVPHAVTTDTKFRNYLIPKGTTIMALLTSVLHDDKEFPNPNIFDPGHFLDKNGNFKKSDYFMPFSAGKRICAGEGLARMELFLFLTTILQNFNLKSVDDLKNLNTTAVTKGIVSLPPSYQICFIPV
Description: Reversible inhibition of CYP2C8 in pooled human liver microsomes. It counts as in vitro ADME. On the technique in general: Liver microsomes are vesicles of endoplasmic reticulum, rich in cytochrome P450 enzymes.

The conditions of data set [3]: cited from earlier work.
For data set [4], the target named is T1, CYP3A. The experiment in a line: Reversible inhibition of CYP3A in pooled human liver microsomes. The format is in vitro ADME.
Another data set deals with T3, CYP2B6 (Homo sapiens, UniProt P20813).
T3 sequence (P20813 1-491): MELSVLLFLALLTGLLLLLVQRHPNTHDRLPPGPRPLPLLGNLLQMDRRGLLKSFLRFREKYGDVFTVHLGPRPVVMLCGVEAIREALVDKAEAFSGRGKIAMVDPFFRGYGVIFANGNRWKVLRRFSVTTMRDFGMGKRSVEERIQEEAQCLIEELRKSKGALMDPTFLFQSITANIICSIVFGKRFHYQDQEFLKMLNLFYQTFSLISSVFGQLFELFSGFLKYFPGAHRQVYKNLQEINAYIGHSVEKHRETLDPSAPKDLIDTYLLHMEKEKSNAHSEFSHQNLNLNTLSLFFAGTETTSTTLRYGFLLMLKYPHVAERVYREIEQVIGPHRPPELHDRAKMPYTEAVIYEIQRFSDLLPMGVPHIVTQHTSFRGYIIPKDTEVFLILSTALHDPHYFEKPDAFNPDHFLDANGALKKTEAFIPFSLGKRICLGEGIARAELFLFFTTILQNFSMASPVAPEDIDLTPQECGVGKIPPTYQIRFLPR
Description: Reversible inhibition of CYP2B6 in pooled human liver microsomes. The format is in vitro ADME.

In another data set the test system is CYP3A4/5. Description: Time-dependent inhibition of CYP3A in pooled human liver microsomes. The format is in vitro ADME.
Data set [5] relates to CYP2C8, CYP2C9, CYP2D6 and CYP3A (range over these CYPs). Description: Reversible CYP inhibition panel in human liver microsomes. To be noted: pooled human liver microsomes. It counts as in vitro ADME.
The target of data set [6] is T4, CYP2D6 (Homo sapiens, UniProt P10635). The experiment in a line: Time-dependent inhibition of CYP2D6 in pooled human liver microsomes. It counts as in vitro ADME.
T4 sequence (P10635 whole entry): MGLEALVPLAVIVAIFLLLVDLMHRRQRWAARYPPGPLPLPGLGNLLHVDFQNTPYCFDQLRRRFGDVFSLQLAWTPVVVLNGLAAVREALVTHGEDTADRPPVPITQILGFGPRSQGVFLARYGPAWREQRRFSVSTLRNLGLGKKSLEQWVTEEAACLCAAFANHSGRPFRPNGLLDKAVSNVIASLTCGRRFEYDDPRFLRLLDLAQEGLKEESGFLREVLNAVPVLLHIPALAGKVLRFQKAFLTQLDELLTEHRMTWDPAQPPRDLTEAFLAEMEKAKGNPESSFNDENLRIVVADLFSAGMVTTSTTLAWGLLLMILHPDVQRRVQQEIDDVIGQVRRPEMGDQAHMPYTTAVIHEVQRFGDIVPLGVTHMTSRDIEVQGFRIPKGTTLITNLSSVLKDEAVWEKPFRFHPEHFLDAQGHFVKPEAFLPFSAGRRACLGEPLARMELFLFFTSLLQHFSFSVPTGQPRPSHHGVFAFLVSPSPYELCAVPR
For data set [7] the following is noted: at 0.76 mg/mL microsomal protein; ref data on file; cited from earlier work.
Data set [8] is described as follows: Clinical plasma exposure after oral PF-04171327. To be noted: 25‐mg steady‐state administration of PF‐04171327. The format is in vivo, human.
For data set [9], the system named is CYP1A2. It counts as in vitro ADME. To be noted: human hepatocytes, 72 hours; data not shown.
Another data set has as its system CYP3A4 mRNA. Description: Induction of CYP3A mRNA in cryopreserved human hepatocytes. It counts as in vitro ADME. To be noted: for Estimated Emax (Fold Induction): highest fold induction observed.
Another data set concerns the target CYP2C19 (Homo sapiens, UniProt P33261). The experiment in a line: Reversible inhibition of CYP2C19 in pooled human liver microsomes. The format is in vitro ADME.
The target of data set [10] is T4, CYP2D6. Description: Reversible inhibition of CYP2D6 in pooled human liver microsomes. The format is in vitro ADME.
The target in a further data set is CYP2C9 (Homo sapiens, UniProt P11712). Description: Reversible inhibition of CYP2C9 in pooled human liver microsomes. The format is in vitro ADME.
CYP2C9, sequence (P11712 whole entry): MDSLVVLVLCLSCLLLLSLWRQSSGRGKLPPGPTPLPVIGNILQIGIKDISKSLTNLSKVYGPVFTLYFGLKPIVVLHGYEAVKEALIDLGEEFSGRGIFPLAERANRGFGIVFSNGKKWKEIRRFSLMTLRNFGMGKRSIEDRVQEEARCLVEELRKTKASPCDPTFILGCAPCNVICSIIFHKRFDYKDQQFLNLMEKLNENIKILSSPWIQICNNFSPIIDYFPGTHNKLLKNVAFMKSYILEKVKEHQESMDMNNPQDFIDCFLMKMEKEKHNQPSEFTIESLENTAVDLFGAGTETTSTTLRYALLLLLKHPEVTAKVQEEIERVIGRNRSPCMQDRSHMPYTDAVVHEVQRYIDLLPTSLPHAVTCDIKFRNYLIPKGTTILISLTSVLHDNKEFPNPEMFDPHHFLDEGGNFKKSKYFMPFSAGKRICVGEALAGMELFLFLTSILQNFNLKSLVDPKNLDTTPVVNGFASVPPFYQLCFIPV
In the next data set the test system is CYP3A4. Description: Induction of CYP3A4 enzyme activity in cryopreserved human hepatocytes. The format is in vitro ADME. To be noted: 72 hours, positive defined as ≥2‐fold. An outline of the steps:
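Cryopreserved human hepatocytes from several lots, in collagen-coated wells, were exposed for 72 h to test compound (0.5–100 or 0.5–60 μM), vehicle, or rifampin (25 or 10 μM). After washing, testosterone (250 μM) or midazolam (30 μM) was added. 6β-Hydroxytestosterone was measured by HPLC-UV and 1′-hydroxymidazolam by LC-MS/MS. A ≥2-fold rise counted as positive. EC50 and Emax were fitted to the concentration–fold-induction curves.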

For data set [11], the target named is T5, CYP1A2 (Homo sapiens, UniProt P05177).
T5 sequence (P05177 1-516): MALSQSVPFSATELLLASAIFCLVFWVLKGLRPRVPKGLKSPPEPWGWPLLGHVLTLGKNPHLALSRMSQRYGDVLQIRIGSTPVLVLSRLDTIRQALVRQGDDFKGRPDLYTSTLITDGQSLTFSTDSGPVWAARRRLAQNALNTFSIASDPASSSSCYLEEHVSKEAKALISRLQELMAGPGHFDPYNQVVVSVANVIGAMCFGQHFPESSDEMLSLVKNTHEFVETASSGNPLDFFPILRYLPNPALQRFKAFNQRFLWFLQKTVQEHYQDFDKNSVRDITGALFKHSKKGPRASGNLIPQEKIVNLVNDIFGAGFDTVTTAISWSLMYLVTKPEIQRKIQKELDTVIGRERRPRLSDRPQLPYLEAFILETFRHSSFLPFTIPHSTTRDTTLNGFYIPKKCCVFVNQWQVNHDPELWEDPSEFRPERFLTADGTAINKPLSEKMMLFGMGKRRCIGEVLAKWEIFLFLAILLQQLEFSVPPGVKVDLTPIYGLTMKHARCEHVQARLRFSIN
The experiment in a line: biochemical. The format is in vitro ADME.

For data set [12] the following is noted: 10 and 25 mg; patients with RA; week 8; cited from earlier work.

These results are taken from article PMC5900965 (Clinical Pharmacology in Drug Development, 2017).

The term AUC(0-inf) denotes the area under the concentration-time curve extrapolated to infinity. The AUC(0-t) is the area under the concentration-time curve up to a stated or last time point. A lower AUC(0-t) goes with low exposure. The Cmax is the maximum level reached in the sampled fluid or tissue. By half-life is commonly meant how long it takes for the measured level to halve. Read a low half-life as rapid decline. As a reminder, the Tmax is the time at which the peak concentration occurs. What is called IC50 is the concentration that inhibits the measured activity by half. As usually defined, the kinact/KI is the maximal inactivation rate divided by the concentration that gives half of it.

“And” between values parts separate entries of the source, which are not always exact repeats. Equal values may be shown once. Bounds are passed on as bounds.

T1 sequence (P08684 2-503): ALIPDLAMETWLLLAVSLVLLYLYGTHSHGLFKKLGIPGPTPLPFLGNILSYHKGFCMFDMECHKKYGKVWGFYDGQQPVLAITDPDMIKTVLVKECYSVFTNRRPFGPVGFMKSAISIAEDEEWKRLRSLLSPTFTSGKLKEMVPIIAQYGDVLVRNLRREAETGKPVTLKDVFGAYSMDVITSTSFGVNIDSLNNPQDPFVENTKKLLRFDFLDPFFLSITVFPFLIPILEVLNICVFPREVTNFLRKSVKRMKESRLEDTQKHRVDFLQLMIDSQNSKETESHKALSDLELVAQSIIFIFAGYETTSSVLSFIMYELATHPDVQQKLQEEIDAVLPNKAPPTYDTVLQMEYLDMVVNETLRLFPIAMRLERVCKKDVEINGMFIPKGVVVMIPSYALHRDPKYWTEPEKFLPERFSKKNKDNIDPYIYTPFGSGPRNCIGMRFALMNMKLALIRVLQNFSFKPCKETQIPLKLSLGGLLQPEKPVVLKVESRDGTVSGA
CYP2C19, sequence (P33261 whole entry): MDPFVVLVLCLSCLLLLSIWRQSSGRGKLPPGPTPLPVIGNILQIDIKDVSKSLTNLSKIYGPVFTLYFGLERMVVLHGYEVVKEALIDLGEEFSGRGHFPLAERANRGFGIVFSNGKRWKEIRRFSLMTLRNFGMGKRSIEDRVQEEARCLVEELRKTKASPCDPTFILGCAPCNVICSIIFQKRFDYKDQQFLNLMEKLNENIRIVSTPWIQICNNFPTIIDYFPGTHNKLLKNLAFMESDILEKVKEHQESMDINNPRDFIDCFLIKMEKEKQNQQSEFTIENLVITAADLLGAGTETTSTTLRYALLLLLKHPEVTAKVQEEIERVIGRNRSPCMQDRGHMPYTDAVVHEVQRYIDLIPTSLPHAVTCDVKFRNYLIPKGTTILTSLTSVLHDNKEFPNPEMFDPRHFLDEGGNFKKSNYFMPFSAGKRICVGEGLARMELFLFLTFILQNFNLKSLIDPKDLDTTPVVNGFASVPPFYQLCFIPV

For the molecule `Cc1ncc2n1-c1ccc(Cl)cc1C(c1ccccc1F)=NC2` [Midazolam, midazolam], in [1] (midazolam 2 mg only, 12 healthy volunteers), the “Treatment‐emergent AEs” value is listed as “No TEAEs were reported”. At CYP3A [2], the AUC(0-inf) was 20.3 ng·h/mL, the AUC(0-t) was 19.8 ng·h/mL, the Cmax came to 7.2 ng/mL and the half-life was 3.34 h. Further, the Tmax at CYP3A [2] is about 0.5 h. On CYP3A [2] (po, 2 mg), this molecule showed an AUC(0-inf) of 21.2 ng·h/mL, an AUC(0-t) of 20.5 ng·h/mL, a Cmax of 8.03 ng/mL and a half-life of 3.87 h. Besides, on CYP3A [2] (po, 2 mg), the Tmax was about 0.5 h.

`Cc1ncccc1NC(=O)c1ccc2c(c1)CC[C@@H]1C[C@@](O)(C(F)(F)F)CC[C@@]21Cc1ccccc1` [PF‐00251802, dagrocorat]: the IC50 against CYP2C8 is 480 nM; at CYP3A [4] (probe felodipine (oxidation)), 1300 nM; against CYP3A [4] (probe midazolam (1′-hydroxylation)) it was 4600 nM; on CYP3A [4] (probe testosterone (6β-hydroxylation)), 1000 nM; at CYP2B6, over 30000 nM; in data set [5], 480 to 4600 nM. The IC50 was over 30000 nM against CYP2C19, 570 nM on CYP2D6 [10], 1800 nM against CYP2C9 and over 30000 nM against CYP1A2 [11]. Besides, in [3] (25‐mg steady‐state administration of PF‐04171327, ref Miyoshi et al 11, Weatherley et al 22, unpublished data), the “Estimated total Cmax” value was “approximately 300 ng/mL”. Also, the “Time to achieve apparent steady‐state concentrations” value in data set [3] (multiple‐dose study of PF‐04171327 in healthy volunteers) is 12 days. In addition, in data set [3] (read-out: Estimated total Cmax, 25‐mg steady‐state administration of PF‐04171327, ref Miyoshi et al 11, Weatherley et al 22, unpublished data), the highest concentration (Cmax) is about 610 nM. Moreover, the “Concentrations at which time‐dependent inhibition of CYP3A was shown” value in the data set with CYP3A4/5 (midazolam as marker substrate) is at least 80 nM. The kinact/KI is 1200 M⁻¹ s⁻¹ with CYP3A4/5 (midazolam, slope of kobs versus [I] curve) and 367 M⁻¹ s⁻¹ on CYP2D6 [6] (dextromethorphan). The Ki at CYP2D6 [6] was 570 nM. The “Concentrations at which time‐dependent inhibition of CYP2D6 was shown” value at CYP2D6 [6] (dextromethorphan as probe substrate) is at least 600 nM. Moreover, the “Fraction unbound in microsomes” value in data set [7] was “approximately 0.22”. In [8], the “Unbound Cmax” value is “approximately 2.1 ng/mL and ~4.2 nM”. Besides, the “Induction of CYP1A2 enzyme activity” value in the data set on CYP1A2 [9] was “No induction”. The “Estimated Emax (Fold Induction)” value is listed as 13 Fold Induction in the data set on CYP3A4 mRNA (Lot 1, expt 1); 4.7 Fold Induction with CYP3A4 mRNA (Lot 1, expt 2); 40 Fold Induction in the data set on CYP3A4 mRNA (Lot 2, expt 1); 22 Fold Induction with CYP3A4 mRNA (Lot 2, expt 2). Besides, the “Induction of CYP3A4 mRNA” value with CYP3A4 mRNA (all lots tested, positive defined as ≥4‐fold induction based on mRNA) is recorded as “Induction of CYP3A4 mRNA was observed”. Also, the “Induction of CYP3A4 enzyme activity” value in the data set on CYP3A4 is given as “not observed”.

Turning to `Cc1ncccc1NC(=O)c1ccc2c(c1)CC[C@@H]1C[C@@](OP(=O)(O)O)(C(F)(F)F)CC[C@@]21Cc1ccccc1` [PF‐04171327, fosdagrocorat], the “Efficacy in improving signs and symptoms of RA” value in [12] was “superior efficacy relative to placebo and comparable efficacy relative to prednisone”. For the same molecule, the “Detection in systemic circulation” value in [3] (single or multiple ascending‐dose phase 1 studies, lower limit of quantification 0.5 ng/mL, ref Pfizer, unpublished data) is “not detected”. Besides, the SAEs or deaths entry in data set [1] (coadministration of PF‐04171327 and midazolam) is “No SAEs or deaths were reported”.
